Screening data deposited in PubChem by Sanford-Burnham Center for Chemical Genomics.
This is a sample that favours compounds with a hit; in the whole collection about 1.5% have one here.
HNF4A DNA FP – change in binding of human HNF4 alpha to DNA | activity change, % at 10 µM | P41235 | HNF4a-FITC DNA binding, fluorescence polarization, 1 h | actives 0.3% (n = 360,000); in the data active means activity change above about 30%, passing the limit was not always enough
Rev-erbA mod – Rev-erb alpha (human) modulation. Rev-erbα–FITC-DNA binding, fluorescence polarization, 90 min. activity, % at 10 µM. actives 0.79% (n = 370,000);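 active means activity above about 14%, limit read from the data; passing the limit was not always enough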;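 further: 0% = DMSO wells with 35 nM protein and 100% = DMSO wells with 750 nM protein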
aDG glyco up – alpha-DG glycosylation activation; Pro5-aDG cells, alpha-DG glycosylation AlphaScreen (IIH6); 0% Pro5, 100% B10-LARGE cell signal; activation, % at 10 µM; actives 0.22% (n = 360,000);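 active means activation of at least 8% versus controls, or a plate z-score of at least 8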;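 further: Pro5 are CHO cells carrying HIG-tagged alpha-DG that lacks glycosylation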
CSN inh – CSN deneddylation inhibition. Purified CSN, SCF-Nedd8-OG deneddylation, fluorescence polarization. inhibition, % at 12.5 µM. actives 0.38% (n = 360,000);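 active means pattern-corrected inhibition above about 35%, with an unprinted fluorescence ratio check between 0.5 and 1.5, limit read from the data, passing the limit was not always enough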;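 further: 0% = enzyme with substrate and 100% = substrate without enzyme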
Target sequence (Q92905 whole entry, looked up, one chain of several): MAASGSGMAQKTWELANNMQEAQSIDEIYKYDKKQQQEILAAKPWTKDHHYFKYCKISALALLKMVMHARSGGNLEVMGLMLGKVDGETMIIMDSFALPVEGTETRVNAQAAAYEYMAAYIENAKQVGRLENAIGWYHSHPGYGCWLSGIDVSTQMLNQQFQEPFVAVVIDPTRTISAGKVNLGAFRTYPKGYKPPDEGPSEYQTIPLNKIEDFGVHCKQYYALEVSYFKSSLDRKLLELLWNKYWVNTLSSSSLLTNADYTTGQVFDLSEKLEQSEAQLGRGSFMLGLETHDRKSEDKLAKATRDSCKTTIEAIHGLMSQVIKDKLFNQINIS
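Material: purified human Csn5 enzyme expressed in HEK293T cells / Medium: Tris buffer pH 7.5, NaCl, DTT, Tween-20, trehalose, ovalbumin / Compound dosing: 12.5 µM single point / Schedule: 90 min incubation of compound, enzyme and substrate at room temperature / Signal: fluorescence polarization of the substrate / Control set: no-enzyme wells high, enzyme-with-substrate wells low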
NR1D1 mod conf – confirmation of modulators of human Rev-erb alpha DNA binding | shares compounds with Rev-erbA mod | actives 61% (n = 3,000) | activation, % at 25 µM | Rev-erb alpha FITC-DNA binding, fluorescence polarization, 90 min;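 active means activation at or above a set limit, or at least 3 SD above the negative control mean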;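 further: 0% = 35 nM protein with DMSO and 100% = 750 nM protein high control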
RORg counter – RORgamma DNA-binding activity, dose-response counter-screen; actives 8% (n = 910); AID 1259320; IC50, µM; purified RORgamma protein-FITC-DNA binding, fluorescence polarization; shares compounds with Rev-erbA mod;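 active means Compounds whose fitted half-maximal concentration for disrupting protein-DNA binding is below 10 micromolar; the record names Rev-erb in its text, so the target is in doubt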
The depositor's hits bear a star; i = inactive; · = not tested or not shown.

SMILES	HNF4A DNA FP	Rev-erbA mod	aDG glyco up	CSN inh	NR1D1 mod conf	others
COc1ccc(S(=O)(=O)N2CCCCC2)cc1NC(=O)c1cncc(Br)c1	1	41*	0	1	19*
O=C(COc1ncnc2c(Cl)cc(Cl)cc12)NCCC1=CCCCC1	0	22*	0	3	16
COc1cccc(-c2nnc(-c3ccc(C(F)(F)F)cc3)o2)c1	1	1	0	-2	·
O=C(Nc1ccc2c(c1)OCO2)OC1CCC12CCCCC2 (stereo not drawn)	·	0	·	·	·
Cc1ccc(C(=O)NC(=S)/C=C2\N(C)c3ccccc3C2(C)C)cc1	13	1	1	28	·
COc1ccc2nc(SCC(=O)N3CC(=O)Nc4ccccc43)c(C#N)cc2c1	6	-3	0	6	·
COc1ccc(-c2nnc3ccc(SCC(=O)Nc4nc5ccc(C)cc5s4)nn23)cc1OC	3	25*	0	-6	26*
CCc1ccc(NC(=O)c2sc3nc(C)nc(N4CCN(c5ccccn5)CC4)c3c2C)cc1	0	28*	0	6	21*
CCOc1ccc2c(c1)nc(SCC(=O)c1ccc(Br)s1)n2C	2	25*	0	5	14
O=C1OC(Nc2ncccn2)c2ccccc21 (stereo not drawn)	-1	0	0	-19	·
Cc1cc(C)n2nc(-c3ccc(Br)cc3)cc2n1	-1	27*	0	2	3
COc1cc(NC(=O)CSc2nc(C)cc(=O)[nH]2)cc(OC)c1	·	-8	·	·	·
Cc1cc(C)n2nc(-c3ccc(Cl)cc3)cc2n1	0	65*	0	0	52*	RORg counter=>40
O=C(NCC1CCCO1)c1nn2c(C(F)(F)F)cc(-c3cccs3)nc2c1Cl (stereo not drawn)	10	-3	0	6	·
CC(C)(C)c1ccc(C(=O)c2c[nH]c(C(=O)NCc3cccs3)c2)cc1	3	96*	0	5	94*	RORg counter=i
CC(C)N1Cc2nnn(Cc3ccccc3)c2-c2ccccc2S1(=O)=O	·	-3	·	·	·
FC(F)(F)c1ccccc1C(C#Cc1ccccc1)NCc1ccc2c(c1)OCO2 (stereo not drawn)	·	2	·	·	·
O=C(CCc1ccccc1)N[C@H]1[C@@H](OC(=O)c2cnccn2)CCC[C@]12C(=O)N(Cc1ccccc1)c1ccccc12	·	-4	·	·	·
CCOC(=O)c1cc(-c2ccccc2)sc1NC(=O)CN1C(=O)c2ccccc2C1=O	-1	33*	0	-3	8
COc1cccc(N2CCN(c3nc(C)cc(C)c3C#N)CC2)c1	-2	-2	0	-1	·
CC(=O)c1ccccc1NC(=O)c1cc(S(=O)(=O)N2CCOCC2)ccc1N1CCCC1	-3	144*	0	0	145*	RORg counter=>40
COC(=O)Cn1c(=NC(=O)c2nc3ccccc3s2)sc2cc(S(C)(=O)=O)ccc21	·	78*	·	·	59*	RORg counter=1*
CCN(CC)C(=O)CC[C@@H]1CC[C@]2(CCCN(C(=O)c3cccnc3)C2)O1	·	-3	·	·	·
COc1cccc(-c2c(C#N)c(SC)nc3cc(C)nn23)c1	3	39*	0	0	18
COc1ccc(NC(=O)c2cc3c([nH]c4ccccc43)c(C)n2)cc1	-3	2	0	1	·
SMILES	HNF4A DNA FP	Rev-erbA mod	aDG glyco up	CSN inh	NR1D1 mod conf	others
CCc1ccc2[nH]c3nc(C)cc(C)c3c(=O)c2c1	-1	30*	0	-7	25*
CCOC(=O)[C@@]12CN(C(=O)OC(C)(C)C)CC=C1N(Cc1ccc(OC)cc1)C(=O)[C@H]2CC(=O)N1CCSCC1	·	2	·	·	·
CCc1cc2cc(C)cc(C)c2nc1SCC(=O)N1CCCC1	-2	58*	0	3	41*	RORg counter=>40
COc1ccc(-c2csc(NC(=O)c3ccc(N4C(=O)CCC4=O)cc3)n2)cc1	-4	27*	0	3	18
CCn1c(SCC(=O)c2c[nH]c3ccccc23)nnc1-c1cccs1	19	102*	0	15	112*	RORg counter=>40
O=C(COc1ccccc1)NC(=S)Nc1ccc2c(c1)Cc1ccccc1-2	2	77*	0	-2	25*
Cc1ccc2nc(N3CCN(c4cccc(C)c4C)CC3)c3nnnn3c2c1	3	28*	0	3	71*	RORg counter=>40
COc1cc2cc(C(=O)N3CCc4ccccc4C3)[nH]c2cc1OC	2	28*	0	2	11
COc1ccccc1NC(=O)CSc1nc(N)cc(N)n1	2	0	0	0	·
Cc1cc2oc(=O)cc(COC(=O)c3n[nH]c4ccccc34)c2cc1C	-3	23*	0	-2	-1
Cc1cc(C)c(NC(=O)CSc2nc3ncc(Br)cc3[nH]2)c(Cl)c1	-2	47*	0	-3	64*	RORg counter=i
Cc1ccccc1CNC(=O)c1cccc2c1C(=O)N(Cc1cccnc1)C2	·	-2	·	·	·
O=C(COc1ccc2c(-c3ccccc3)cc(=O)oc2c1)Nc1ccc(CCO)cc1	16	53*	1	66*	25*
CC(C)CSc1nnc2c3ccccc3n(C)c2n1	2	20*	0	-2	15
COc1ccc(-c2cc(C(F)(F)F)n3nc(C(=O)Nc4cc(C)on4)cc3n2)cc1OC	-6	34*	0	3	26*
CCCC(=O)N=c1sc2c(OC)ccc(OC)c2n1C	3	40*	0	6	17
CC(=O)c1ccc(N2CCN(C(=S)Nc3ccc(Oc4ccccc4)cc3)CC2)cc1	-6	-5	7	10	·
Nc1nc(-c2ccccn2)nc(N)c1Cc1ccccc1F	0	2	2	-5	·
C#CCn1c(=NC(=O)c2ccc(Br)s2)sc2cccc(OC)c21	2	27*	0	9	43*	RORg counter=i
COc1ccc(-c2cc3nc(C)cc(C)n3n2)cc1	-2	-14	1	3	·
CCOc1ccc2c(c1)nc(SCC(=O)c1cccs1)n2C	2	0	0	3	·
COc1ccc(-c2cc(-c3ccccc3)nc3ncnn23)cc1	6	-1	0	2	·
Cc1cc(C)c2nc(SCC(=O)Nc3ccccc3N3CCOCC3)c(C#N)cc2c1	5	65*	0	1	32*	RORg counter=>40
Cc1ccc2[nH]c(=O)c3cc(C(=O)N(C)C4CCCCC4)sc3c2c1	0	21*	4	5	-1
O=C(CCS(=O)(=O)c1ccccc1)Nc1cc(Cl)ccc1F	·	2	·	·	·
COc1c(C=O)cc2c3c1CCCN3CCC2	3	-5	0	7	·
